Test results: ChEMBL document CHEMBL1681701, “Huprines as a new family of dual acting trypanocidal-antiplasmodial agents” (Bioorg Med Chem, 2011)
Where a name gives a salt, the structure may show the parent alone.

Assays:
Trypanosoma brucei [1] = experiment: Antitrypanosomal activity against Trypanosoma brucei 427; format: functional, organism-based
[2] = Selectivity index, ratio of IC50 for rat L6 cells to IC50 for chloroquine-resistant Plasmodium falciparum K1; format: toxicity, cell-based; conditions: read-out: Selectivity Index
L6 = experiment: Cytotoxicity against rat L6 cells after 6 days by Alamar blue assay; format: cell-based; conditions: L6, 144 h
Procedure, shortened: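 Rat skeletal myoblast L6 cells seeded at 1 × 10^4 ml−1 in growth medium with a range of compound concentrations and held 6 days at 37 °C. Alamar Blue was then added and fluorescence read after a further 8 h. IC50 is the mean of triplicate experiments ± SEM.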

Plasmodium falciparum = experiment: Antiplasmodial activity against chloroquine-resistant Plasmodium falciparum K1; format: functional, organism-based
Procedure, shortened: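 K1 parasites grown in human A+ erythrocytes in RPMI 1640 with A+ serum and D-glucose; predominantly early ring-stage cultures used. Twofold serial dilutions run in duplicate from DMSO stocks (final DMSO ≤0.5%), at 2.5% haematocrit and 1% parasitaemia. Incubation was 48 h at 37 °C under 93% N2/3% O2/4% CO2. Growth was read as lactate dehydrogenase activity (APAD/NBT, 550 nm), and IC50 was taken by linear regression.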

Trypanosoma brucei [3] = experiment: Trypanocidal activity against bloodstream form of Trypanosoma brucei 427 after 48 hrs; format: functional, organism-based; conditions: Trypanosoma brucei, 427, 48 h
[4] = Selectivity index, ratio of IC50 for rat L6 cells to IC 50 for Trypanosoma brucei 427; format: toxicity, cell-based; conditions: L6 cells versus Trypanosoma brucei 427, read-out: Selectivity Index

For `CC(C)C1=CC2Cc3nc4ccccc4c(N)c3C(C1)C2` (centres undefined), the IC50 (Trypanosoma brucei [1]) was 300 nM.

Compound `C=CCC1=CC2Cc3nc4ccccc4c(N)c3C(C1)C2` (centres undefined) has an IC50 (Trypanosoma brucei [1]) of 300 nM.

Work on `Nc1c2c(nc3ccccc13)CC1C=C(c3ccccc3)CC2C1` (centres undefined) yielded a selectivity ratio [2] of 2.1, an IC50 (L6) of 3510 nM and an IC50 (Plasmodium falciparum) of 7120 nM. The IC50 (Trypanosoma brucei [3]) was 1650 nM, the IC90 (Trypanosoma brucei [3]) was 4700 nM and the selectivity ratio [4] was 2.1.

For `CC1=CC2Cc3nc4cccc(F)c4c(N)c3C(C1)C2` (centres undefined), the IC50 (Trypanosoma brucei [3]) was 3710 nM and the IC90 (Trypanosoma brucei [3]) was 15800 nM.

Compound `CC1=CC2Cc3nc4cc(Cl)ccc4c(N)c3C(C1)C2` (centres undefined) has an IC50 (Trypanosoma brucei [1]) of 300 nM.

For `CCC1=C[C@@H]2Cc3nc4cc(Cl)ccc4c(N)c3[C@H](C1)C2` [HUPRINE X HYDROCHLORIDE], the IC50 (L6) was 12500 nM, the IC50 (Trypanosoma brucei [1]) was 300 nM and the IC50 (Trypanosoma brucei [3]) was 840 nM.
